# Beta apoptosis: blocks beta cell apoptosis; INS-1E cytokine-induced death, ATP luminescence, 48 h; percent of positive-control rescue, neutral wells zero; protection from apoptosis, % (concentration not given with the values); 300,000 tested, 0.8% active; AID 435005;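 active means Every replicate reaches about 75%, or at least half do and their mean reaches it too, limit read from the data; inconclusive means At least half of replicates reach the limit but their mean does not; inactive means Under half of replicates reach the limit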;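 further: 0% = cytokine-treated negative control wells and 100% = positive control rescue; higher means more ATP so stronger rescue from cytokine killing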
# CSC inhib: cancer stem cell inhibition. AID 2717. inhibition, % at 7.5 µM. 300,000 tested, 1.1% active. cancer stem cell-like cells viability, luminescence; in the data active means inhibition above about 75%; inconclusive means no clear call, values can overlap the other calls; tested in HMLE shEcad cells
# Lmaj promast: reduces viability of Leishmania major promastigotes; 200,000 tested, 9% active; AID 1063; inhibition, % at 10 µM; resazurin fluorescence viability; in the data active means inhibition above about 50%;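 further: promastigotes grown with compound for 44 hours at 28 °C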
# SKKanGAS inh: inhibitors of SKKanGAS S. pyogenes growth in kanamycin (SK-promoter or general growth effect). inhibition, % at 7.5 µM. 300,000 tested, 1.3% active. AID 1662. BacTiter-Glo, 6 h;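 active means mean replicate score, as percent of positive control median, at least 50; inconclusive means mean below 50 but one replicate at or above 50; inactive means mean and every replicate below 50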;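 further: strain carries kanamycin resistance gene driven by streptokinase promoter and grows in 40 µg/ml kanamycin; loss of luminescence reflects streptokinase promoter inhibition or plain growth inhibition; 0% = median of DMSO wells and 100% = positive control at its reference dose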
# T cruzi inh: blocks replication of Trypanosoma cruzi. AID 1885. 300,000 tested, 1.4% active. T. cruzi beta-gal in NIH3T3, luminescence, 90 h. inhibition, % (no concentration beside the values);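 active means mean inhibition across valid replicates above about 55%, limit read from the data; inconclusive means mean below that limit but half or more replicates reach it; inactive means mean below it, under half of replicates reach it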;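 further: signal also drops with host cell toxicity which is not excluded here; 0% = plate median of DMSO wells and 100% = zero luminescence signal; higher percent means less beta-gal luminescence so fewer parasites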
#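 assay system = mouse NIH/3T3 fibroblasts infected with β-gal-expressing T. cruzi Tulahuen C4 | input = 5,000 NIH/3T3 host cells per well | buffer or medium = DMEM plus 2% FBS | timing = 3 h host attachment, then at least 90 h co-culture | measured by = GalScreen luminescence, 60 min | evaluation = luminescence reflecting intracellular parasite burden, expressed as percent inhibition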
# Mdm2-MdmX inh: human Mdm2/MdmX binding inhibition; O15151+Q00987; SaOS-2 split-luciferase Mdm2/MdmX complementation, luminescence; AID 485346; inhibition, % at 8 µM; 330,000 tested, 3% active;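 active means inhibition of at least 50% at 8 µM in the primary screen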
# Target sequence (O15151 whole entry, looked up): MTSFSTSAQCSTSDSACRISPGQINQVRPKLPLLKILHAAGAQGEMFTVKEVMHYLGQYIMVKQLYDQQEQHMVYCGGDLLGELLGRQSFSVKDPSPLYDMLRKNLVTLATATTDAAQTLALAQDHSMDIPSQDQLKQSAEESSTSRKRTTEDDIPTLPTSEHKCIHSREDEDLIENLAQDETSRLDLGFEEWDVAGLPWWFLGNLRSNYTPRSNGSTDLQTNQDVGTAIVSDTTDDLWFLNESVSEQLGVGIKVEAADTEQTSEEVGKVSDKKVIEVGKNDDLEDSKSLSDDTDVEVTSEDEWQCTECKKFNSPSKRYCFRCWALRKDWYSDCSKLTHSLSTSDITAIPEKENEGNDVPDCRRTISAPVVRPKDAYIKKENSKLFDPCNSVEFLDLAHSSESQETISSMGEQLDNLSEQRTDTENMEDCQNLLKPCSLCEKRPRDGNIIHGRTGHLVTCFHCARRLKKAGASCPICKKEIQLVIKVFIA
# Target sequence (Q00987 whole entry, looked up): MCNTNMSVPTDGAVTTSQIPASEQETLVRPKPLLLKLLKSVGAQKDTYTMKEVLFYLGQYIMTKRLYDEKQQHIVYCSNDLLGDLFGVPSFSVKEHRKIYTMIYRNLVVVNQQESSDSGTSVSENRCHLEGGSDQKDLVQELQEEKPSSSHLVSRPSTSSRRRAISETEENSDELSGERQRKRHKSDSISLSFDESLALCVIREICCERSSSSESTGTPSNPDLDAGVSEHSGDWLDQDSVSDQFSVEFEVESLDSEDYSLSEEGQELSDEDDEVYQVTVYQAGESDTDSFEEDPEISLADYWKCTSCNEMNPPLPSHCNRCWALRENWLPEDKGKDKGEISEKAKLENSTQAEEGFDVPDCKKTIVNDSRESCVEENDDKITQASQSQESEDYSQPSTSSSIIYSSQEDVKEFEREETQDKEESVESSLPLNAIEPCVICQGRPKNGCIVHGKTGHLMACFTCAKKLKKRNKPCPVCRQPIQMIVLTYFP
# An asterisk follows results filed as active; ? = inconclusive; · = no result shown. Rows were chosen to be rich in hits. Some 9.4% of all compounds tested hit in one or more screens of this group.
SMILES,Beta apoptosis,CSC inhib,Lmaj promast,SKKanGAS inh,T cruzi inh,Mdm2-MdmX inh
COC(=O)c1ccc2c(c1O)C(=O)c1ccccc1C2=O,16,96*,84*,70*,-14,5
O=C(NCc1ccco1)c1ccc([N+](=O)[O-])o1,-3,1,63*,22,73*,6
CN(C)C(=O)c1ccc(NC(=O)COC(=O)Cn2cc(C(F)(F)F)ccc2=O)cc1,-7,·,·,·,·,-12
COc1ccc(-c2nnc(NC(=O)c3ccc(F)cc3)o2)cc1,7,27,98*,91*,46,35
Cc1ccc(OCCCCn2c(CO)nc3ccccc32)cc1,-3,-5,56*,-4,12,-3
Cc1cccc(N2CCN(C(=O)CSc3ccsc3[N+](=O)[O-])CC2C)c1 (stereo not given),-3,13,64*,9,30,8
Cc1ccccc1OCC(O)CN1CCN(CC(O)COc2ccccc2C)CC1 (stereo not given),-5,-2,63*,-3,-5,-10
COc1ccc(Cl)cc1NC(=O)COC(=O)CCNS(=O)(=O)c1cccs1,·,·,·,·,·,2
O=S(=O)(c1cccs1)N1CCN(CC(O)COc2cc(Cl)ccc2Cl)CC1 (stereo not given),83*,22,-9,·,·,15
Cc1ccc(CN2CCC(Oc3cccc(C(=O)N(C)CCN(C)C)c3)CC2)cc1C,0,-7,·,0,57*,39
COc1ccc(CC2(CO)CCN(Cc3ccc(NC(C)=O)cc3)CC2)cc1,0,-1,14,6,5,-11
S=C(NC1CC1)N1CCN(C(=S)NC2CC2)CC1,-1,-9,·,1,-24,23
c1ccc(C2CC(c3ccccc3)C(c3ccccc3)N2)cc1 (stereo not given),3,10,·,20,16,12
Cc1cc2cc(CCNC(=O)C(C)C)c(=O)[nH]c2cc1C,·,-6,2,-10,1,8
COc1cc(/C=N/NC(=O)c2cccc([N+](=O)[O-])c2)ccc1OCc1ccccc1,2,17,-5,-1,3,-1
CCN(CC(=O)Nc1ccc2c(c1)OCCO2)C(=O)c1cccc(OCC(C)C)c1,3,0,·,1,-3,-9
O=C(NC12CC3CC(CC(C3)C1)C2)c1ccc(-c2ccc(Cl)cc2)o1,14,13,92*,24,59*,-18
Clc1ccccc1OCCCCN1CCCC1,0,-18,96*,-6,22,2
COc1ccc2cc3cc(C(=O)NCC4CCCO4)oc3nc2c1 (stereo not given),-6,-3,79*,-7,-7,-6
Cc1ccccc1OCCN1CCC(Cc2ccccc2)CC1,2,51,82*,-5,28,-8
CCN(CC)CCCC(C)NC(=O)c1cccc(S(=O)(=O)N2CCc3ccccc32)c1 (stereo not given),-1,-15,48,1,38,13
O=C1c2cccc3cccc(c23)C(=O)N1CCN1CCN(CC(O)COc2ccccc2)CC1 (stereo not given),3,27,97*,3,29,-6
COc1ccccc1C(O)P(=O)(OC1CCCCC1)OC1CCCCC1 (stereo not given),-4,-11,·,6,-2,16
COc1cccc(CN(C)C(=O)c2cccc(OC3CCN(C4CCCC4)CC3)c2)c1,-6,3,63*,0,1,26
COc1cc(C(=S)N2CCOCC2)ccc1OC(=O)/C=C/c1ccco1,0,-5,9,10,-18,-5
SMILES,Beta apoptosis,CSC inhib,Lmaj promast,SKKanGAS inh,T cruzi inh,Mdm2-MdmX inh
COc1ccc(Nc2c(-c3ccc(C)cc3)nc3cnccn23)cc1,-1,0,4,1,7,-12
CC(C)n1nc(C(=O)Nc2nnc(SCc3c(Cl)cccc3Cl)s2)c2ccccc2c1=O,-6,36,0,64*,-12,45
CN(C)c1ccc(/C=C2\CCCc3c2nc2ccccc2c3C(=O)O)cc1,5,13,·,-1,-15,-57
O=C(N/N=C/c1ccc[nH]1)c1cc(-c2cccs2)nc2ccccc12,13,31,26,31,-9,24
COc1ccc(NC2=C(NC(C)=O)C(=O)c3ccccc3C2=O)cc1,7,23,·,9,-4,4
Cc1cc(C(=O)NCCCn2ccnc2)sc1-c1ccccc1,68,25,99*,-2,21,11
CSc1cccc(NC(=S)N(CCCN2CCC(C)CC2)Cc2cccs2)c1,-1,31,61*,7,17,14
O=C(Cc1cn(Cc2cccc(Cl)c2)c2ccccc12)N1CCCC1,1,5,99*,1,15,4
COc1ccc(C2CC(c3ccc4ccccc4c3OC(C)=O)=NN2C(C)=O)cc1 (stereo not given),96*,30,·,34,1,-51
Cc1ccc(S(=O)(=O)N(C)C)cc1NC(=O)CN1C(=O)NC2(CCCc3ccccc32)C1=O (stereo not given),-5,·,72*,-3,2,2
O=C(NC(=S)Nc1cccc(CO)c1)c1ccc(-c2ccccc2)cc1,-1,16,57*,-11,-25,-55
COc1ccc2nc(Nc3nc4cc5c(cc4s3)OCO5)sc2c1,6,-2,55*,84*,15,-2
COc1ccc(OC)c(-n2c(SCC(=O)Nc3cccc(S(N)(=O)=O)c3)nc3ccccc3c2=O)c1,-6,-16,·,-7,9,9
O=C(Nc1ccc(-c2cscn2)cc1)C1CCCN(Cc2ccccc2)C1 (stereo not given),1,8,·,13,20,13
Cc1ccc(NC(=S)NC2CC3CCCC(C2)N3Cc2ccco2)cc1 (stereo not given),-18,-8,90*,-9,-10,6
O=[N+]([O-])c1cc(S(=O)(=O)N2CCCC2)ccc1NCCc1ccccc1,-4,22,58*,-10,12,17
COc1cc(NC(=O)COC(=O)/C=C/c2ccc(O)c(OC)c2)cc(OC)c1,-5,-2,2,15,2,10
CC(C)N(CCNCC(O)COc1ccc(C(C)(C)c2ccccc2)cc1)C(C)C (stereo not given),-5,0,94*,-8,45,20
CCOc1ccc(CN2CCCC(N3CCN(c4ccc(OC)cc4)CC3)C2)cc1 (stereo not given),3,5,·,-4,59*,1
COc1ccc(-n2nccc2-c2nn(-c3cccc(OC)c3)c(=O)n(C)c2=O)cc1,-7,-3,7,-1,19,23
O=[N+]([O-])c1ccc(Cl)c(CN2CCN(c3ncccn3)CC2)c1,1,2,·,11,-1,16
COc1cccc(C(=O)CC(=O)C(=O)Nc2cc(OC)c(OC)c(OC)c2)c1,-12,-9,·,2,-7,3
CCOc1cc(/C=N/Nc2nc3ccccc3[nH]2)cc(Br)c1OCC(=O)N(C)C,22,16,47,3,11,34
